These results are taken from PubChem BioAssay AID743214 (The Scripps Research Institute Molecular Screening Center, 2013).

Usually inhibition stands for the relative decrease from the control value, in per cent.

Out of some 2,100 compounds screened, about 10 (0.5%) were called active.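 Rule for the calls: active = mean triplicate inhibition above the solvent-only control wells' mean plus 3 SD (cut at about 12% in these data); inactive = the rest.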 Only a sample is shown.

Sequence of Disintegrin and metalloproteinase domain-containing protein 17 (Homo sapiens) (P78536 215-824 limits assumed): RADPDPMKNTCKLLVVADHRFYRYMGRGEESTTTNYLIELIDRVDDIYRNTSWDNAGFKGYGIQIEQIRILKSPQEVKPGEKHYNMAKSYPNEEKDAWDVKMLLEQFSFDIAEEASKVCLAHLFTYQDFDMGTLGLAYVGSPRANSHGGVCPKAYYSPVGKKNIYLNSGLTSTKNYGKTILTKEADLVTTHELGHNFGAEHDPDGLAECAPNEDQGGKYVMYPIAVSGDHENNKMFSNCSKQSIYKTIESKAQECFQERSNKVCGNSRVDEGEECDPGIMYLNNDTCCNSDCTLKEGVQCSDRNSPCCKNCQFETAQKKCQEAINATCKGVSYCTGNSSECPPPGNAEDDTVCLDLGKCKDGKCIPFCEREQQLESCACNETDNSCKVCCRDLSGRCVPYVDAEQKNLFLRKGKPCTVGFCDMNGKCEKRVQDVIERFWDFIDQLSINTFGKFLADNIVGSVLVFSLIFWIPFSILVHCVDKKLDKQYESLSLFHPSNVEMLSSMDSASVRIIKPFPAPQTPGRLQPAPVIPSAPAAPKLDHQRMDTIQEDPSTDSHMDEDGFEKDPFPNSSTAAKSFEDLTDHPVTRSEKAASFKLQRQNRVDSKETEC

The experiment concerns the target Disintegrin and metalloproteinase domain-containing protein 17 (Homo sapiens) (UniProt P78536). Nature of the experiment: ADAM17 inhibitors, counter-screen for ADAM10 exosite inhibitor project, biochemical, QFRET, high throughput (AID 743214).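 Note: 0% = DMSO wells and 100% = marimastat wells.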 The following applies: ADAM17 QFRET peptide cleavage, EDANS fluorescence; at 6.95 µM; stronger effect = higher value. The essentials:
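Compound dosing: 6.95 µM single dose. System: ADAM17 enzyme, quenched-FRET peptide cleavage. Input: ADAM17 2X stock, 20 nM. Repeats: triplicate wells per compound. Signal: EDANS fluorescence, excitation 359 nm, emission 460 nm. Timing: 30 min compound–enzyme preincubation, then 3 h reaction, both 25 °C.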
(In general: Counterscreens check selectivity or assay interference.)
As for `COc1cc(/C=N/O)cc(Br)c1OS(=O)(=O)c1ccc(C)cc1`, the inhibition was 0.97% (inactive). `CC(C)C(=O)Nc1cccc(NC(=S)NC(=O)C(c2ccccc2)c2ccccc2)c1`: the inhibition is 3.08% (inactive). Then `CC(C)(C)OC(=O)N1CCC(NC(=O)c2[nH]cnc2C(=O)N[C@@H](Cc2ccccc2)C(=O)OCc2ccccc2)CC1`, with 3.26% (inactive); and `CCOc1ccc(N2C(=O)CC(N(CCc3ccc(OC)c(OC)c3)C(=S)Nc3ccccc3)C2=O)cc1` (stereo not given), with 0.25% (inactive).

On to `CCCC(=O)n1nc(NCc2ccc(OC)cc2)nc1NCc1ccc(OC)cc1`, for which the inhibition was 2.02% (inactive).

As for `O=C(/C=C/c1ccc(F)cc1)NC(=S)NNC(=O)c1cccnc1`, the inhibition is 0.5% (inactive). Then `COc1cccc(NC(=O)C2C(c3ccccc3)C2(Cl)Cl)c1` (stereo not given), with 1% (inactive).

For `CC1(C)C=Cc2c(ccc3c2OC[C@@H](c2ccc(O)cc2O)C3)O1`, the inhibition was 2.8% (inactive). Then `Cc1ccc(C)c(NC(=S)NNC(=O)c2csc(C)c2)c1`, with 2.16% (inactive); and `COc1ccc(S(=O)(=O)N2CCN(C(C)C(=O)Nc3ccc(C(C)C)cc3)CC2)cc1` (stereo not given), with 1.3% (inactive); and `COc1ccc(C(=O)NNC(=S)NC(=O)c2ccccc2)cc1`, with 0.42% (inactive).

As to `O=C1[C@H]2[C@@H](c3ccc(F)cc3)N3C(=O)N(c4ccc(C(F)(F)F)cc4)C(=O)[C@@]3(Cc3ccccc3)[C@H]2C(=O)N1C1CCCCC1`, the inhibition was 2.35% (inactive).

On to `COc1cccc(CC2(CO)CCCN(Cc3ccc(OC(F)F)cc3)C2)c1` (stereo not given), for which the inhibition was 0.36% (inactive). Then `CC(C)Oc1cc(F)ccc1-c1cc(C(=O)Nc2cccc(Cl)c2)[nH]n1`, with 2.81% (inactive); and `CCOc1cc(NC(=O)c2ccccc2C(=O)O)c(OCC)cc1NC(=O)c1ccccc1F`, with 2.06% (inactive); and `Cc1csc(NC(=S)Nc2cccc(Cl)c2)n1`, with 2.94% (inactive).

For `O=C(NC(Cc1c[nH]c2ccccc12)C(=O)N/N=C/c1ccc(Br)cc1)c1cccs1` (stereo not given), the inhibition was 3.25% (inactive). Then `Cc1cc(C)cc(NS(=O)(=O)c2ccc(Oc3ncc(C(F)(F)F)cc3Cl)cc2)c1`, with 5.19% (inactive); and `Cc1ccc(N(NC(=O)C(C)(C)O)C(=O)c2ccccc2)cc1C`, with -0.31% (inactive); and `O=C1[C@H]2[C@@H](c3ccc(C(F)(F)F)cc3)N[C@]3(CCCN(Cc4ccc(Br)cc4)C3=O)[C@H]2C(=O)N1Cc1ccccc1`, with 2.47% (inactive). Then `Cc1[nH]c2ccccc2c1C(=O)COC(=O)c1c(-c2ccccc2)noc1C`, with 2.46% (inactive); and `CC1(Cc2cccc(C#N)c2)C(=O)Nc2ccc(-c3cccc(C(F)(F)F)c3)cc21` (stereo not given), with 2.64% (inactive); and `Cc1ccc(OCc2nnc(SC/C=C/c3ccccc3)n2Cc2ccco2)cc1`, with 2.07% (inactive). Then `Cc1ccccc1-n1c(SCC(=O)Nc2cccc3ccccc23)nc(O)cc1=O`, with 0.79% (inactive); and `O=C(CNC(=O)c1ccc(Cl)cc1Cl)NCC(=O)Nc1ccccc1N1CCOCC1`, with -0.05% (inactive); and `Cc1cnc(C(=O)OCc2c(C)cc(C(C)(C)C)cc2C)cn1`, with 0.19% (inactive). `Cc1cc(C)cc(NC(=O)CSCc2cnn(-c3ccccc3)c2-n2cccc2)c1`: the inhibition is 1.7% (inactive). On to `c1ccc2c(CCN3CCNC[C@H]3Cc3cccc4ccccc34)cccc2c1`, for which the inhibition was 2.24% (inactive). Then `Cc1cc(O)ccc1-c1cc(C(=O)NCc2cc(C(F)(F)F)cc(C(F)(F)F)c2)[nH]n1`, with 1.86% (inactive); and `Cc1cc(C)cc(NC(=S)NCCc2c[nH]c3ccccc23)c1`, with 0.79% (inactive). Then `COc1ccc(C2CC(c3ccccc3)=NN2C(=O)COC(=O)COc2ccccc2)cc1` (stereo not given), with 3.56% (inactive); and `C=CC[C@H](CC(=O)N(CCO)Cc1ccccc1)C(=O)N[C@@H](COC(=O)[C@@H](CC=C)Cc1ccc(F)cc1)Cc1ccccc1`, with 3.06% (inactive); and `CCC(C)(C)c1ccc(Oc2ccc(NC(=O)COC(=O)C3=COCCO3)cc2)cc1`, with 3.28% (inactive). For `COc1ccc(Cl)cc1NC(=O)CN(C)C(=O)CCCc1c[nH]c2ccccc12`, the inhibition is 0.4% (inactive). Then `COc1ccccc1CC1(C)C(=O)Nc2ccc(OC(F)(F)F)cc21` (stereo not given), with 0.53% (inactive); and `CC(C)(C)OC(=O)CNC(=O)c1[nH]cnc1C(=O)N[C@@H](Cc1ccccc1)C(=O)OCc1ccccc1`, with 2.08% (inactive). Then `C=CCC[C@@H](Cc1ccc(F)cc1)C(=O)OC[C@H](Cc1c[nH]c2ccccc12)NC(=O)[C@@H](CC=C)CC(=O)N(CCO)Cc1ccccc1`, with 3.11% (inactive); and `Cc1cc(Nc2ccccc2)n(C(=O)c2ccc(N)cc2)n1`, with 0.56% (inactive); and `O=C(NCc1ccccc1)c1onc(CSc2nc3ccccc3[nH]2)c1C(=O)NCc1ccccc1`, with 1.52% (inactive). Then `COc1ccc(C(=O)NN2C(=O)C3C(c4ccccc4)C=CC(c4ccccc4)C3C2=O)cc1` (stereo not given), with 2.28% (inactive).

Consider `N#Cc1nc(Cc2cccc3ccccc23)oc1NCc1ccc2c(c1)OCO2`, for which the inhibition is 2.25% (inactive). Then `CC(C)Oc1ccc(CC(=O)NNC(=S)Nc2ccc(Br)cc2)cc1`, with 0.68% (inactive); and `Cn1nc(C(F)(F)F)c(C(=O)Nc2cccc(C(F)(F)F)c2)c1SCc1ccc(Cl)cc1`, with 2.65% (inactive). Then `O=C(Oc1cccc(N2C(=O)C3C4c5ccccc5C(c5ccccc54)C3C2=O)c1)c1ccco1` (stereo not given), with 1.5% (inactive); and `COc1cc(/C=N/n2c(C)n[nH]c2=S)ccc1OCc1ccccc1`, with -0.91% (inactive).
